One block for each compound: values may come before it. Calls of active or inactive are those of the source. The calls are words filed in the database; no cut-off is given here.
Key:
[1] = test system: Rattus norvegicus; assay: Tested for in vivo inhibition of galactitol accumulation in the sciatic nerve of galactose-fed rats at the dose of 25 (mg/kg/day); NS=Not significant; format: functional, organism-based
Outline: (§1)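 Rats were given a 20% galactose diet for 4 days, with the test compound administered in the diet. Sciatic nerve galactitol accumulation was measured, and activity is given as % inhibition at the stated daily dose (mg/kg/day). Values are mean ± SEM, n = 6 animals; p < 0.01 unless indicated. NS means no significant inhibition of polyol accumulation.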

[2] = test system: Rattus norvegicus; assay: Tested for in vivo inhibition of galactitol accumulation in the lens of galactose-fed rats at the dose of 25 (mg/kg/day); NS=Not significant; format: functional, organism-based; details: Lens of camera-type eye
[3] = biological target: Aldo-keto reductase family 1 member B1 (Bos taurus) (UniProt P16116); assay: Inhibition of aldose reductase activity in partially purified bovine lens preparation at 10e-5 M
Outline: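 Partially purified bovine lens aldose reductase. Reduction of DL-glyceraldehyde substrate followed spectrophotometrically. Activity expressed as average inhibition at the tested concentrations, 1×10^-5, 1×10^-6, 1×10^-7 and 4×10^-6 M as printed; IC50 in M where given.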

[4] = test system: Rattus norvegicus; assay: Tested for in vivo inhibition of galactitol accumulation in the lens of galactose-fed rats at the dose of 50 (mg/kg/day); format: functional, Lens of camera-type eye
[5] = test system: Rattus norvegicus; assay: Tested for in vivo inhibition of galactitol accumulation in the sciatic nerve of galactose-fed rats at the dose of 50 (mg/kg/day); format: functional
Outline: (§2)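 Rats fed a 20% galactose diet for 4 days, with test compound given in the diet at the stated daily dose (mg/kg/day). Read-out is inhibition of galactitol (polyol) accumulation in sciatic nerve. Values are % inhibition, mean ± SEM of six animals; p < 0.01 unless marked (some p < 0.05). NS = no significant inhibition of polyol accumulation. Tolrestat was the reference standard.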

[6] = test system: Rattus norvegicus; assay: Tested for in vivo inhibition of galactitol accumulation in the sciatic nerve of galactose-fed rats at the dose of 24.9 (mg/kg/day); format: functional; outline: as §1
[7] = test system: Rattus norvegicus; assay: Tested for in vivo inhibition of galactitol accumulation in the sciatic nerve of galactose-fed rats at the dose of 25.2 (mg/kg/day); NS=Not significant; format: functional, organism-based; outline: as §1
[8] = test system: Rattus norvegicus; assay: Tested for in vivo inhibition of galactitol accumulation in the lens of galactose-fed rats at the dose of 25.2 (mg/kg/day); NS=Not significant; format: functional, organism-based; details: Lens of camera-type eye
[9] = test system: Rattus norvegicus; assay: Tested for in vivo inhibition of galactitol accumulation in the lens of galactose-fed rats at the dose of 47.7 (mg/kg/day); NS=Not significant; format: functional, organism-based; details: Lens of camera-type eye
[10] = test system: Rattus norvegicus; assay: Tested for in vivo inhibition of galactitol accumulation in the sciatic nerve of galactose-fed rats at the dose of 47.7 (mg/kg/day); NS=Not significant; format: functional, organism-based; outline: as §1
[11] = test system: Rattus norvegicus; assay: Tested for in vivo inhibition of galactitol accumulation in the sciatic nerve of galactose-fed rats at the dose of 25.1 (mg/kg/day); NS=Not significant; format: functional, organism-based; outline: as §1
[12] = test system: Rattus norvegicus; assay: Tested for in vivo inhibition of galactitol accumulation in the sciatic nerve of galactose-fed rats at the dose of 47.2 (mg/kg/day); NS=Not significant; format: functional, organism-based; outline: as §1
[13] = test system: Rattus norvegicus; assay: Tested for in vivo inhibition of galactitol accumulation in the lens of galactose-fed rats at the dose of 47.2 (mg/kg/day); NS=Not significant; format: functional, organism-based; details: Lens of camera-type eye
[14] = test system: Rattus norvegicus; assay: Tested for in vivo inhibition of galactitol accumulation in the sciatic nerve of galactose-fed rats at the dose of 1.0 (mg/kg/day); NS=Not significant; format: functional, organism-based; outline: as §1
[15] = test system: Rattus norvegicus; assay: Tested for in vivo inhibition of galactitol accumulation in the lens of galactose-fed rats at the dose of 26.1 (mg/kg/day); NS=Not significant; format: functional, organism-based; details: Lens of camera-type eye
[16] = biological target: Aldo-keto reductase family 1 member B1 (Bos taurus) (UniProt P16116); assay: Inhibition of aldose reductase activity in partially purified bovine lens preparation at 4*10 e-8 M
[17] = test system: Rattus norvegicus; assay: Tested for in vivo inhibition of galactitol accumulation in the sciatic nerve of galactose-fed rats at the dose of 26.1 (mg/kg/day); NS=Not significant; format: functional, organism-based; outline: as §1
[18] = test system: Rattus norvegicus; assay: Tested for in vivo inhibition of galactitol accumulation in the lens of galactose-fed rats at the dose of 24.9 (mg/kg/day); NS=Not significant; format: functional, organism-based; details: Lens of camera-type eye
[19] = test system: Rattus norvegicus; assay: Tested for in vivo inhibition of galactitol accumulation in the sciatic nerve of galactose-fed rats at the dose of 24.9 (mg/kg/day); NS=Not significant; format: functional, organism-based; outline: as §1
[20] = test system: Rattus norvegicus; assay: Tested for in vivo inhibition of galactitol accumulation in the lens of galactose-fed rats at the dose of 25.1 (mg/kg/day); NS=Not significant; format: functional, organism-based; details: Lens of camera-type eye
[21] = test system: Rattus norvegicus; assay: Tested for in vivo inhibition of galactitol accumulation in the sciatic nerve of galactose-fed rats at the dose of 98 (mg/kg/day); NS=Not significant; format: functional, organism-based; outline: as §2
[22] = test system: Rattus norvegicus; assay: Tested for in vivo inhibition of galactitol accumulation in the lens of galactose-fed rats at the dose of 98 (mg/kg/day); NS=Not significant; format: functional, organism-based; details: Lens of camera-type eye
Outline: (§3)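 Galactosemic rats were fed 20% galactose for 4 days, with the compound mixed into the diet. […] galactitol accumulation was measured, and activity is given as % inhibition at the stated daily dose (mg/kg/day). Values are mean ± SEM of six animals; p < 0.01 unless indicated. NS means no significant inhibition of polyol accumulation.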

[23] = test system: Rattus norvegicus; assay: Tested for in vivo inhibition of galactitol accumulation in the sciatic nerve of galactose-fed rats at the dose of 69.2 (mg/kg/day); NS=Not significant; format: functional, organism-based; outline: as §2
[24] = test system: Rattus norvegicus; assay: Tested for in vivo inhibition of galactitol accumulation in the lens of galactose-fed rats at the dose of 69.2 (mg/kg/day); NS=Not significant; format: functional, organism-based; details: Lens of camera-type eye; outline: as §3
[25] = test system: Rattus norvegicus; assay: Tested for in vivo inhibition of galactitol accumulation in the lens of galactose-fed rats at the dose of 55 (mg/kg/day); NS=Not significant; format: functional, organism-based; details: Lens of camera-type eye
[26] = test system: Rattus norvegicus; assay: Tested for in vivo inhibition of galactitol accumulation in the sciatic nerve of galactose-fed rats at the dose of 55 (mg/kg/day); NS=Not significant; format: functional, organism-based; outline: as §2
[27] = test system: Rattus norvegicus; assay: Tested for in vivo inhibition of galactitol accumulation in the sciatic nerve of galactose-fed rats at the dose of 1.1 (mg/kg/day); format: functional; outline: as §1

Compound: O=C1c2ccccc2C2(CC(=O)N(N=C3CCOCC3)C2=O)C(=O)N1Cc1nc2cc(C(F)(F)F)ccc2s1 (stereo not given)
- Inhibition [4]: 41%
- Inhibition [5]: 94%
- inhibition [3]: inactive

Compound: NN1C(=O)CC2(C1=O)C(=O)N(Cc1nc3cc(C(F)(F)F)ccc3s1)C(=O)c1ccc(F)cc12 (stereo not given)
- Inhibition [4]: 31%
- Inhibition [5]: 97%
- inhibition [3]: inactive

Compound: CN1C(=O)CC2(C1=O)C(=O)N(Cc1ccc(C(F)(F)F)cc1)C(=O)c1ccccc12 (stereo not given)
- inhibition [11]: inactive
- inhibition [3]: inactive

Compound: CC(C)=NN1C(=O)CC2(C(=O)N(Cc3nc4cc(C(F)(F)F)ccc4s3)C(=O)c3ccccc32)C1=O (stereo not given)
- Inhibition [4]: 37%
- Inhibition [5]: 95%
- inhibition [3]: inactive

Compound: CC(=O)NN1C(=O)CC2(C(=O)N(Cc3nc4cc(C(F)(F)F)ccc4s3)C(=O)c3ccccc32)C1=O (stereo not given)
- Inhibition [4]: 40%
- Inhibition [5]: 94%
- inhibition [3]: inactive

Compound: NN1C(=O)CC2(C1=O)C(=O)N(Cc1nc3cc(C(F)(F)F)ccc3s1)C(=O)c1ccccc12 (stereo not given)
- Inhibition [4]: 61%
- Inhibition [5]: 96%
- inhibition [3]: inactive

Compound: O=C1Cc2c(n(Cc3ccc(Br)cc3F)c(=O)c3ccccc23)O1
- inhibition [18]: inactive
- inhibition [19]: inactive
- inhibition [16]: 32%

Compound: CCCCN1C(=O)CC2(C1=O)C(=O)N(Cc1ccc(Br)cc1F)C(=O)c1ccccc12 (stereo not given)
- inhibition [14]: inactive
- inhibition [3]: inactive

Compound: CCCN1C(=O)CC2(C1=O)C(=O)N(Cc1ccc(Br)cc1F)C(=O)c1ccccc12 (stereo not given)
- inhibition [14]: inactive
- inhibition [3]: inactive

Compound: O=C1c2ccccc2C2(CC(=O)N(N=C3CCCC3)C2=O)C(=O)N1Cc1nc2cc(C(F)(F)F)ccc2s1 (stereo not given)
- Inhibition [4]: 28%
- Inhibition [5]: 92%
- inhibition [3]: inactive

Compound: O=C(O)CN1C(=O)c2ccccc2C(Cc2ccc(Br)cc2F)C1=O (stereo not given)
- inhibition [25]: inactive
- inhibition [26]: inactive

Compound: CCN1C(=O)CC2(C1=O)C(=O)N(Cc1nc3cc(C(F)(F)F)ccc3s1)C(=O)c1ccc(F)cc12 (stereo not given)
- inhibition [3]: inactive

Compound: CN1C(=O)CC2(C1=O)C(=O)N(Cc1ccc(Br)cc1F)C(=O)c1ccccc12 (stereo not given)
- Inhibition [27]: 76%
- inhibition [3]: inactive

Compound: O=C1CC2(N1)C(=O)N(Cc1ccc(Br)cc1F)C(=O)c1ccccc12 (stereo not given)
- inhibition [25]: inactive
- inhibition [26]: inactive

Compound: CN1NC(=O)C2(CC1=O)C(=O)N(Cc1ccc(Br)cc1F)C(=O)c1ccccc12 (stereo not given)
- inhibition [26]: inactive
- inhibition [3]: inactive

Compound: CCN1C(=O)CC2(C1=O)C(=O)N(Cc1ccc(Br)cc1F)C(=O)c1ccc(F)cc12 (stereo not given)
- inhibition [3]: inactive

Second part, led by results:

- inhibition [3]: inactive
Compound: NC(=O)CC1C(=O)N(Cc2ccc(Br)cc2F)C(=O)c2cc(F)ccc21 (stereo not given)
- inhibition [1]: inactive
- inhibition [2]: inactive

- inhibition [3]: inactive
Compound: CN1C(=O)CC2(C1=O)C(=O)N(Cc1cccc(C(F)(F)F)c1)C(=O)c1ccccc12 (stereo not given)
- Inhibition [6]: 28%

- inhibition [3]: inactive
Compound: NC(=O)CC1C(=O)N(Cc2ccc(Br)cc2F)C(=O)c2ccccc21 (stereo not given)
- inhibition [7]: inactive
- inhibition [8]: inactive

- inhibition [3]: 88%
Compound: NC(=O)CC1C(=O)N(Cc2ccc(Br)cc2F)C(=O)c2ccc(F)cc21 (stereo not given)
- inhibition [1]: inactive
- inhibition [2]: inactive

- inhibition [3]: 67%
Compound: COC(=O)NC(=O)CC1C(=O)N(C)C(=O)c2ccc([N+](=O)[O-])cc21 (stereo not given)
- inhibition [9]: inactive
- inhibition [10]: inactive

- inhibition [3]: 53%
Compound: COC(=O)NC(=O)CC1C(=O)N(C)C(=O)c2ccc(OC)cc21 (stereo not given)
- inhibition [12]: inactive
- inhibition [13]: inactive

- inhibition [3]: inactive
Compound: CN1C(=O)CC2(C1=O)C(=O)N(C)C(=O)c1ccc(Cl)cc12 (stereo not given)
- inhibition [14]: inactive

- inhibition [16]: 30%
Compound: O=C(O)CC1C(=O)N(Cc2ccc(Br)cc2F)C(=O)c2cc(Cl)ccc21 (stereo not given)
- inhibition [15]: inactive
- inhibition [17]: inactive

- inhibition [3]: 72%
Compound: COC(=O)NC(=O)CC1C(=O)N(C)C(=O)c2cc(OC)ccc21 (stereo not given)
- inhibition [7]: inactive
- inhibition [8]: inactive

- inhibition [3]: 62%
Compound: CNC(=O)CC1C(=O)N(Cc2ccc(Br)cc2F)C(=O)c2ccccc21 (stereo not given)

- inhibition [16]: 80%
Compound: O=C(O)CC1C(=O)N(Cc2ccc(Br)cc2F)C(=O)c2ccc(F)cc21 (stereo not given)
- inhibition [18]: inactive
- Inhibition [6]: 47%

- inhibition [3]: 90%
Compound: COC(=O)NC(=O)CC1C(=O)N(C)C(=O)c2cc(Cl)c(Cl)cc21 (stereo not given)
- inhibition [9]: inactive
- inhibition [10]: inactive

- inhibition [3]: 80%
Compound: CCNC(=O)CC1C(=O)N(Cc2ccc(Br)cc2F)C(=O)c2ccc(F)cc21 (stereo not given)
- inhibition [11]: inactive
- inhibition [20]: inactive

- inhibition [16]: 58%
Compound: O=C(O)CC1C(=O)N(Cc2ccc(Cl)c(Cl)c2)C(=O)c2ccccc21 (stereo not given)
- inhibition [21]: inactive
- inhibition [22]: inactive

- inhibition [3]: 43%
Compound: O=C(O)CC1C(=O)N(Cc2ccc(C(F)(F)F)cc2)C(=O)c2ccccc21 (stereo not given)

- inhibition [3]: 70%
Compound: CN1C(=O)c2ccccc2C(CC(=O)O)C1=O (stereo not given)
- inhibition [23]: inactive
- inhibition [24]: inactive

- inhibition [16]: 42%
Compound: O=C(O)CC1C(=O)N(Cc2ccc(Br)cc2F)C(=O)c2cc(F)ccc21 (stereo not given)

- inhibition [3]: 45%
Compound: CC1(CC(=O)O)C(=O)N(Cc2ccc(Cl)c(Cl)c2)C(=O)c2ccccc21 (stereo not given)

- inhibition [3]: inactive
Compound: CN1C(=O)c2ccccc2C(CC(N)=O)C1=O (stereo not given)
- inhibition [23]: inactive
- inhibition [24]: inactive

- inhibition [3]: 29%
Compound: COC(=O)NC(=O)CC1C(=O)N(C)C(=O)c2cc(Br)c(OC)cc21 (stereo not given)

Source: ChEMBL document CHEMBL1127562, “N-substituted spirosuccinimide, spiropyridazine, spiroazetidine, and acetic acid aldose reductase inhibitors derived from isoquinoline-1,3-diones. 2” (J Med Chem, 1994)
